The source of these data is publication PMC8853157 (Medicinal Chemistry Research, 2022).

Structures are written as SMILES. Entries after “also recorded” stand apart in the source; their conditions may differ.

Experiment [1] deals with LFA-1/ICAM-1 (Homo sapiens, UniProt P20701). In words: Jurkat T-cell adhesion assay. The format is cell-based. The following applies: for LFA-1/ICAM-1 antagonist activity in words / IC50 level in words: Jurkat T-cell adhesion assay; for LFA-1/ICAM-1 antagonist activity in words: compared with Lifitegrast. The gist of the method: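 Jurkat E6-1 cells (RPMI 1640, 5% FBS, 37 °C, 5% CO2) labeled with 8 μM BCECF for 15 min at room temperature. Cells (5 × 10^5/well) preincubated with compound for 30 min at 37 °C, then settled 1 h at 37 °C on recombinant human ICAM-1–Fc-coated wells. Titration 10−10–10−4 M in triplicate lanes. Non-adherent cells washed off; adherent-cell fluorescence read; IC50 by four-parameter logistic regression.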
Sequence of LFA-1/ICAM-1 (Homo sapiens, UniProt P20701) (P20701 26-1170): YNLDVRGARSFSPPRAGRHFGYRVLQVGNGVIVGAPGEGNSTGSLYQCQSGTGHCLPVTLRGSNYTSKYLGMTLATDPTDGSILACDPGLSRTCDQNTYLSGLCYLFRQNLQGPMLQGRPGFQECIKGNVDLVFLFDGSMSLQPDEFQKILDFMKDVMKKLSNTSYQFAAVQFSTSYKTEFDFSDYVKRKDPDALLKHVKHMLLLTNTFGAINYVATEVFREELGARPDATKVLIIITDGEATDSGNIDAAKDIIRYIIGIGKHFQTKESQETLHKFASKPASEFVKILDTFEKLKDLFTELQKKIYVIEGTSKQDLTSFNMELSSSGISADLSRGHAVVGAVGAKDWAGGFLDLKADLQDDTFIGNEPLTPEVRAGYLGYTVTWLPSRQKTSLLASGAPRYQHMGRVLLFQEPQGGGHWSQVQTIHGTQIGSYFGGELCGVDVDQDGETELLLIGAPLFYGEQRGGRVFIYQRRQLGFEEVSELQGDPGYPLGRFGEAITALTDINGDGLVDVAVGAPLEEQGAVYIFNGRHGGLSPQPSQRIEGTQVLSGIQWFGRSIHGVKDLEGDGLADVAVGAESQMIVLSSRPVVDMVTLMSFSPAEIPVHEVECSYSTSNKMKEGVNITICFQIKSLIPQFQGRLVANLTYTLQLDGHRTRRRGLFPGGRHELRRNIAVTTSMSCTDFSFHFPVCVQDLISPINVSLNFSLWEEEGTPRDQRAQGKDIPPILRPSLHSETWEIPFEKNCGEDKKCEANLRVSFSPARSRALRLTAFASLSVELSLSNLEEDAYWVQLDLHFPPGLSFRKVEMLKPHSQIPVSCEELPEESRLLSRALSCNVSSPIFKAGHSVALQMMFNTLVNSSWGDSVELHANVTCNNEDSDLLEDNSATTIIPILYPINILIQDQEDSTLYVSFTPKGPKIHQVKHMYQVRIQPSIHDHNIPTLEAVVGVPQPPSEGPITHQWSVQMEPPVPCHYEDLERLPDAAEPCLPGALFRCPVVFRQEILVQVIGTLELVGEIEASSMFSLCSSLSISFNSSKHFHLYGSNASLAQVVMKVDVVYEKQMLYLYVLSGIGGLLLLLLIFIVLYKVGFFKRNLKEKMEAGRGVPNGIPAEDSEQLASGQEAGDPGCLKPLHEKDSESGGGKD
Sequence of LFA-1/ICAM-1 (Homo sapiens, UniProt P20701) (P05107 23-769 partner): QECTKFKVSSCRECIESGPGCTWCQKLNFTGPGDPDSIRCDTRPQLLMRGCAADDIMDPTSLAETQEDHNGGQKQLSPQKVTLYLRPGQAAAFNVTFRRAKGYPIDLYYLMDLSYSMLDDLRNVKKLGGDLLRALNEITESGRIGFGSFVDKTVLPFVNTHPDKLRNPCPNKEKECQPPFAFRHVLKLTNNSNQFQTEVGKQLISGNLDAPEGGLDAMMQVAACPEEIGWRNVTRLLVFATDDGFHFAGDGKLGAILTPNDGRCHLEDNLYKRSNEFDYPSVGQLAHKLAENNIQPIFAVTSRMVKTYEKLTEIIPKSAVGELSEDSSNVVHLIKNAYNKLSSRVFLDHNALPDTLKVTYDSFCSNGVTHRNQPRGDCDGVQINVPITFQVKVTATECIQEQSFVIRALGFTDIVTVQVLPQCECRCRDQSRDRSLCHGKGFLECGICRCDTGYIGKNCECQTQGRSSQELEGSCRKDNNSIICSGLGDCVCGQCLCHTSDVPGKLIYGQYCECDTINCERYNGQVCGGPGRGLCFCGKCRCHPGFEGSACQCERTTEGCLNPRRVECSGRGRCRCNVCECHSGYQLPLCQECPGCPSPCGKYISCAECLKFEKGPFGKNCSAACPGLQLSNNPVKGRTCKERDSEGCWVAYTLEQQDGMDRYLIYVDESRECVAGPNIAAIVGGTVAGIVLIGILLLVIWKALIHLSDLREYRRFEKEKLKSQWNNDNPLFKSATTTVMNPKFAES

Experiment [2] has as its system LFA-1/ICAM-1. As to conditions: read-out: previously reported IC50; HUT 78T cells; cited from earlier work.
The subject of experiment [3] is dry eye mice model. Put plainly: Goblet cell density. Type of experiment: in vivo, C57/BL6 mice. The following applies: 14 days, vs dry eye model group. In outline: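 Dry eye was induced in female C57/BL6 mice (6–8 weeks, n = 5/group) by RH 15, 2 m/s airflow, 21–23 °C and s.c. scopolamine hydrobromide (0.5 mg/0.2 ml) three times daily for 14 days. Eye drops (5 µL) went to both eyes twice daily. Central frozen sections (6 µm) were PAS-stained, and goblet cells per mm were counted by image analysis. Mean ± SEM, 10 eyes/group.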

Experiment [4] relates to dry eye mice model. Put plainly: TUNEL staining of corneal epithelium in dry eye mice model. The format is in vivo, C57/BL6 mice. The following applies: for TUNEL positive (Cy3 labeled) cells in cornea, apoptosis: 14 days, vs dry eye model group. In outline:
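Female C57/BL6 mice, 6–8 weeks, n=5/group. Dry eye induced over 14 days. Both eyes received 5 µL drops twice daily: test compound 5% or 7% W/V, vehicle, or 5% reference antagonist. Eyes then excised, OCT-embedded and cut into 6 µm frozen central sagittal sections. Sections TUNEL/DAPI-stained. TUNEL-positive cells counted in the central 200 µm corneal epithelial field at ×400. n=10 eyes/group; mean ± SEM.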

In experiment [5] the test system is dry eye mice model. Put plainly: Dry eye mice model, overall effect. The format is in vivo, C57/BL6 mice. The following applies: 5% vs 7% (W/V) compound 1b, topical. In outline: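 Female C57/BL6 mice (6–8 weeks, n = 5/group) were kept at RH 15, airflow 2 m/s and 21–23 °C for 14 days, with s.c. scopolamine hydrobromide (0.5 mg/0.2 ml) three times daily. Test compound (5% or 7% W/V) was given as 5 µL drops to both eyes twice daily. Read-outs were fluorescein score summed over five corneal regions, PAS goblet density and TUNEL; 10 eyes/group.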

For `O=C(NC(Cc1ccc2c(c1)S(=O)(=O)CC2)C(=O)O)c1c(Cl)cc2c(c1Cl)CCN(C(=O)c1ccc3ccoc3c1)C2` (centres unmarked) [Compound 1g, 2-(2-(Benzofuran-6-carbonyl)-5,7-dichloro-1,2,3,4-tetrahydroisoquinoline-6-carboxamido)-3-(1,1-dioxido-2,3-dihydrobenzo[b]thiophen-6-yl)propanoic acid], on LFA-1/ICAM-1 [1], the “LFA-1/ICAM-1 antagonist activity in words” value is listed as “loss of activity”.
Consider `CS(=O)(=O)c1cccc(C[C@H](NC(=O)c2c(Cl)cc3c(c2Cl)CCN(C(=O)Cc2ccc4occc4c2)C3)C(=O)O)c1` [Compound 1c, (S)-2-(2-(2-(Benzofuran-5-yl)acetyl)-5,7-dichloro-1,2,3,4-tetrahydroisoquinoline-6-carboxamido)-3-(3-(methylsulfonyl)phenyl)propanoic acid], for which, on LFA-1/ICAM-1 [1], the “IC50 level in words” value is “several micromol levels” and the “LFA-1/ICAM-1 antagonist activity in words” value is “certain LFA-1/ICAM-1 antagonist activity”.
As a reminder, the IC50 is the concentration at which inhibition is half-maximal. Regarding `CS(=O)(=O)c1cccc(C[C@H](NC(=O)c2c(Cl)cc3c(c2Cl)CCN(C(=O)c2ccc4ccoc4c2)C3)C(=O)O)c1` [Lifitegrast, reference compound], the IC50 with LFA-1/ICAM-1 [2] was 9 nM; on LFA-1/ICAM-1 [1] (IC50, Jurkat T-cell adhesion assay, text and Fig. 3) it was approximately 10.5 nM.
Turning to `C#Cc1cccc(C(=O)N2CCc3c(cc(Cl)c(C(=O)N[C@@H](Cc4cccc(S(C)(=O)=O)c4)C(=O)O)c3Cl)C2)c1` [Compound 1e, (S)-2-(2-(3-Ethynylbenzoyl)-5,7-dichloro-1,2,3,4-tetrahydroisoquinoline-6-carboxamido)-3-(3-(methylsulfonyl)phenyl)propanoic acid], on LFA-1/ICAM-1 [1], the “LFA-1/ICAM-1 antagonist activity in words” value is on record as “decreased LFA-1/ICAM-1 antagonist activity obviously”.
Turning to `O=C1CCc2ccc(CC(NC(=O)c3c(Cl)cc4c(c3Cl)CCN(C(=O)c3ccc5ccoc5c3)C4)C(=O)O)cc2N1` (centres unmarked) [Compound 1h, 2-(2-(Benzofuran-6-carbonyl)-5,7-dichloro-1,2,3,4-tetrahydroisoquinoline-6-carboxamido)-3-(2-oxo-1,2,3,4-tetrahydroquinolin-7-yl)propanoic acid], the “IC50 level in words” value against LFA-1/ICAM-1 [1] is “several micromol levels”.
Turning to `CS(=O)(=O)c1cccc(C[C@H](NC(=O)c2c(Cl)cc3c(c2Cl)CCN(C(=O)NCc2ccc4ccoc4c2)C3)C(=O)O)c1` [Compound 1b, (S)-2-(2-((Benzofuran-6-ylmethyl)carbamoyl)-5,7-dichloro-1,2,3,4-tetrahydroisoquinoline-6-carboxamido)-3-(3-(methylsulfonyl)phenyl)propanoic acid], the “density of goblet cells on conjunctival epithelium” value in the experiment on dry eye mice model [3] (5% (W/V) compound 1b) and in the experiment on dry eye mice model [3] (7% (W/V) compound 1b) was “significantly increased the density of goblet cells; also recorded: significantly increased goblet cell density” in each case. Besides, the “TUNEL positive (Cy3 labeled) cells in cornea, apoptosis” value in the experiment with dry eye mice model [4] (5% (W/V) compound 1b) and in the experiment with dry eye mice model [4] (7% (W/V) compound 1b) was “markedly decreased; also recorded: protective effect on apoptosis of ocular surface cells” throughout. The “anti-apoptotic effect compared with Lifitegrast treatment group” value with dry eye mice model [4] (5% or 7% compound 1b vs 5% Lifitegrast) was “weaker than that of Lifitegrast”. The “LFA-1/ICAM-1 antagonist activity in words” value on LFA-1/ICAM-1 [1] was “certain LFA-1/ICAM-1 antagonist activity”. In addition, in the experiment on dry eye mice model [5], the “difference in effect between the two concentrations” value was “no statistical difference in the effect between 5% and 7%”.
On to `CS(=O)(=O)c1cccc(C[C@H](NC(=O)c2c(Cl)cc3c(c2Cl)CCN(C(=O)c2ccc4ncnn4c2)C3)C(=O)O)c1` [Compound 1d, (S)-2-(2-([1,2,4]Triazolo[1,5-a]pyridine-6-carbonyl)-5,7-dichloro-1,2,3,4-tetrahydroisoquinoline-6-carboxamido)-3-(3-(methylsulfonyl)phenyl)propanoic acid], for which the “LFA-1/ICAM-1 antagonist activity in words” value at LFA-1/ICAM-1 [1] is on record as “decreased LFA-1/ICAM-1 antagonist activity obviously”.
In the case of `CS(=O)(=O)c1cccc(C[C@H](NC(=O)c2c(Cl)cc3c(c2Cl)CCN(S(=O)(=O)c2ccc4ccoc4c2)C3)C(=O)O)c1` [Compound 1a, (S)-2-(2-(Benzofuran-6-ylsulfonyl)-5,7-dichloro-1,2,3,4-tetrahydroisoquinoline-6-carboxamido)-3-(3-(methylsulfonyl)phenyl)propanoic acid], the “LFA-1/ICAM-1 antagonist activity in words” value at LFA-1/ICAM-1 [1] was “decreased LFA-1/ICAM-1 antagonist activity obviously”.
In the case of `O=C(NC(Cc1ccc2ncccc2c1)C(=O)O)c1c(Cl)cc2c(c1Cl)CCN(C(=O)c1ccc3ccoc3c1)C2` (centres unmarked) [Compound 1f, 2-(2-(Benzofuran-6-carbonyl)-5,7-dichloro-1,2,3,4-tetrahydroisoquinoline-6-carboxamido)-3-(quinolin-6-yl)propanoic acid], the “IC50 level in words” value against LFA-1/ICAM-1 [1] was “several micromol levels”.
